The format of data set [1] is in vivo. To be noted: human, plasma, oral, C12hr, phenotypic mean (±95% CI). The method in brief:
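Stable kidney transplant recipients had held fixed doses for ≥7 days. Around 7 AM, after a 0-h draw, they took the oral test compound with a calcineurin inhibitor. Plasma was sampled serially over 12 h, iced, spun and stored at −70°C. LC/MS with internal standards (LLOQ 0.072 µg/mL) gave the 12-h trough. Three ABCC2 SNPs were TaqMan-genotyped in duplicate. THESIAS maximum-likelihood analysis estimated haplotype phenotypic means with 95% CI.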

The nature of data set [2]: Mycophenolic acid pharmacokinetic parameters by individual ABCC2 SNP genotype. Format: in vivo. The conditions noted are these: human, plasma, oral, mean; for AUC(0-t): Mycophenolic acid AUC0-12hr; for clearance: Mycophenolic acid Clearance. In short, it runs like this:
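Stable transplant recipients were studied at steady state. Oral test compound was given with a calcineurin inhibitor, with meals 4 h post-dose. Serial 12-h plasma was analysed by LC/MS (standard curve 0.145–15.5 µg/mL). AUC0-12h came from the linear trapezoidal rule, non-compartmental. […] ABCC2 −24C>T, 1249G>A and 3972C>T were genotyped by TaqMan allelic discrimination, 10 ng DNA, in duplicate.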

The conditions of data set [3]: following oral drug administration; attributed to enterohepatic circulation; ref [8],[12]; cited from earlier work.
Data set [4] is classed as in vivo, human. To be noted: for AUC: Mycophenolic acid AUC6-12hr. In short, it runs like this: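 Steady state with the same oral dose for ≥7 days, calcineurin inhibitor co-therapy. Pre-dose sample, then dosing ~7 AM, meals at 4 h, serial sampling over 12 h. Plasma iced, centrifuged, stored −70°C. LC/MS of test compound and its glucuronide, LLOQ 0.072 µg/mL. Non-compartmental AUC0-12h by linear trapezoidal rule. […] AUC6-12h/AUC0-12h gauges enterohepatic circulation.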

The conditions of data set [5]: human, in vivo, oral. In short, it runs like this:
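Patients at steady state, same oral calcineurin inhibitor dose for ≥7 days. 0-h blood drawn before the ~7 AM dose to give trough. Samples iced, centrifuged, harvested within 60 min, stored −70°C until assay.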

[6] abbreviates: ABCC2 1249 G>A (rs2273697) All, N=147.
Setting [7] is: ABCC2 3972 C>T (rs 3740066) All, N=146.
Setting [8] is: ABCC2 −24C>T (rs717620) All, N=147.

Where two headings read alike, the source gives them in different places.

With `COc1c(C)c2c(c(O)c1C/C=C(\C)CCC(=O)O)C(=O)OC2` [Mycophenolic acid, mycophenolic acid], the concentration at 12 h is 1010 ng/mL in data set [1] (All (N=147), variant haplotype (CGT)); 1630 ng/mL in data set [1] (All (N=147), wildtype haplotype (CGC)); 783 ng/mL in data set [1] (Cyclosporine Group (n=80), variant haplotype (CGT)); 965 ng/mL in data set [1] (Cyclosporine Group (n=80), wildtype haplotype (CGC)); 1330 ng/mL in data set [1] (Tacrolimus Group (n=67), variant haplotype (CGT)); 2250 ng/mL in data set [1] (Tacrolimus Group (n=67), wildtype haplotype (CGC)). The AUC(0-t) (usually exposure summed from dosing to a finite time, without extrapolation to infinity) in data set [2] (setting [6]) was found to be 53600 ng·h/mL; in data set [2] (setting [7]), 53400 ng·h/mL; in data set [2] (setting [8]) it was 53600 ng·h/mL; in data set [4] (human, plasma, oral, Mycophenolic acid AUC0-12hr, Tacrolimus Group (n=67), mean ± SD), 68900 ± 30900 ng·h/mL. The results for the clearance in data set [2] (setting [6]), in data set [2] (setting [7]) and in data set [2] (setting [8]) were 266 mL/min, 268 mL/min and 266 mL/min, respectively. Also, in data set [3], the “secondary mycophenolic acid peak, time of appearance” value is 6 to 12 h. In addition, the “Mycophenolic acid CL/F” value in data set [4] (All (N=147), steady state, oral, mean ± SD) was 15.99 ± 9.41 L/h; in data set [4] (Cyclosporine Group (n=80), mycophenolate mofetil, mean ± SD), 20.50 ± 9.99 L/h; in data set [4] (Tacrolimus Group (n=67), enteric-coated mycophenolate sodium, mean ± SD), 10.60 ± 4.71 L/h. Also, the “Enterohepatic Recirculation, patients” value is on record as 36 (45.0%) in data set [4] (Cyclosporine (n=80), 36 patients) and 52 (77.61%) in data set [4] (Tacrolimus (n=67), 52 patients). The “Mycophenolic acid AUC0-12hr” value in data set [4] (Cyclosporine Group (n=80), mean ± SD) was 40.82 ± 17.60 mg●hr/L. For the same compound, the area under the curve (AUC) (usually concentration integrated over time) in data set [4] (human, plasma, oral, All (N=147), mean ± SD) was found to be 19100 ± 15200 ng·h/mL; in data set [4] (human, plasma, oral, Cyclosporine Group (n=80), mean ± SD), 13100 ± 7150 ng·h/mL; in data set [4] (human, plasma, oral, Tacrolimus Group (n=67), mean ± SD), 26200 ± 18800 ng·h/mL. Also, the “patients achieving the therapeutic range of AUC0-12h from 30 to 60 mg●h/L” value worked out at 56.3% in data set [4] (patients receiving cyclosporine) and 34.3% in data set [4] (tacrolimus group). Moreover, the slower apparent clearance in data set [4] (tacrolimus group compared with cyclosporine group) turned out to be 48%. In addition, the “patients exhibiting enterohepatic circulation” value in data set [4] (tacrolimus regimen) is on record as “More than 75%”.
Turning to `C=CC[C@@H]1/C=C(\C)C[C@H](C)C[C@H](OC)[C@H]2O[C@@](O)(C(=O)C(=O)N3CCCC[C@H]3C(=O)O[C@H](/C(C)=C/[C@@H]3CC[C@@H](O)[C@H](OC)C3)[C@H](C)[C@@H](O)CC1=O)[C@H](C)C[C@@H]2OC` [Tacrolimus, tacrolimus], the concentration at 0 h in data set [5] was determined as 7.2 ± 1.89 ng/mL.

(Values after publication PMC9358627 (Journal of clinical pharmacology, 2021).)
